Experimental data from ChEMBL document CHEMBL1671820, “Incorporation of basic side chains into cryptolepine scaffold: structure-antimalarial activity relationships and mechanistic studies” (J Med Chem, 2011).

What was measured:
Plasmodium falciparum [1] = assay: Antiplasmodial activity against chloroquine-resistant ring stage Plasmodium falciparum W2 infected in human red blood cells after 48 hrs; type: functional, organism-based; details: W2, 48 h
Plasmodium falciparum [2] = assay: Antiplasmodial activity against chloroquine-sensitive ring stage Plasmodium falciparum 3D7 infected in human red blood cells after 48 hrs; type: functional, organism-based; details: 3D7, 48 h
Plasmodium falciparum [3] = assay: Antiplasmodial activity against chloroquine and pyrimethamine-resistant ring stage Plasmodium falciparum V1/S infected in human red blood cells after 48 hrs; type: functional, organism-based
Plasmodium falciparum [4] = assay: Antiplasmodial activity against chloroquine-sensitive, mefloquine-resistant ring stage Plasmodium falciparum D6 infected in human red blood cells after 48 hrs; type: functional, organism-based; details: D6, 48 h
Vero = assay: Cytotoxicity against african green monkey Vero cells after 48 hrs by MTT assay; type: cell-based; details: Chlorocebus sabaeus
Summary of the method: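 Vero monkey kidney cells in DMEM with 10% FBS at 37 C, 7% CO2; seeded 15000 cells/well and adhered overnight. Log dilutions from 30 mg/mL DMSO stock, 48 h exposure. MTT at 0.5 mg/mL final for 2 h; formazan dissolved in 95% ethanol, read at 570 nm. Viability relative to DMSO-medium wells; IC50 from concentration–viability curve; doxorubicin as standard.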

[5] = Selectivity index, ratio of IC50 for african green monkey Vero cells to IC50 for chloroquine-resistant ring stage Plasmodium falciparum W2; type: toxicity, cell-based; details: read-out: Ratio IC50
Summary of the method: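 Vero IC50 divided by W2 IC50. Vero: 15000 cells/well adhered overnight, then log dilutions from 30 mg/mL DMSO stock for 48 h. MTT 0.5 mg/mL final for 2 h at 37 C, formazan dissolved in 95% ethanol, A570 read against DMSO vehicle as 100% viability. W2: 48 h YOYO-1 flow-cytometric growth assay in human erythrocytes.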

Plasmodium falciparum [6] = assay: Resistance index, ratio of IC50 for chloroquine-resistant ring stage Plasmodium falciparum W2 to IC50 for chloroquine-sensitive ring stage Plasmodium falciparum 3D7; type: functional
Summary of the method: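 W2 IC50 divided by 3D7 IC50. Both were measured by 48 h YOYO-1 flow-cytometric growth assay on sorbitol-synchronised 1% ring-stage cultures in human erythrocytes at 37 C under 3% O2.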

Heme = assay: Binding affinity to heme by UV-visible titration
Summary of the method: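 Hematin monomer (FPIX-OH, 10 μM) in pH 5.5 HEPES-buffered 40% DMSO v/v at 25 C, titrated with ligand from 100 μM solution until above hematin concentration. Stirred 1 min per addition; spectra 230–500 nm, Soret change at 402 nm. Absorbance dilution-corrected, nonlinear fit for Kd; Kass calculated from Kd.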

Nucleic Acid = assay: Binding affinity to s(GATCCTAGGATC)2-DNA by fluorescence spectroscopy; type: nucleic-acid assay
Summary of the method: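 Buffer 0.01 M phosphate pH 7.4, 0.1 M NaCl, 25.0 C, 1 cm quartz cuvettes. Fluorescence: excitation 339 nm, emission 450–500 nm. Dilution-corrected intensity change fitted to single-site binding for Kd; Kass taken as 1/Kd.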

[7] = Inhibition of Plasmodium falciparum falcipain 2
[8] = Inhibition of Plasmodium falciparum falcipain 3

Structure (SMILES) | IC50 (Plasmodium falciparum [1]) | IC50 (Plasmodium falciparum [2]) | IC50 (Plasmodium falciparum [3]) | IC50 (Plasmodium falciparum [4]) | IC50 (Vero) | selectivity ratio [5] | Ratio IC50 (Plasmodium falciparum [6]) | Ka (Heme) | Ka (Nucleic Acid) | IC50 [7] | IC50 [8]
C[n+]1c2ccccc2c(NCCN)c2[nH]c3ccccc3c21.[Cl-] | 89 nM | 115 nM | 156 nM | 107 nM | 60000 nM | 678 | 0.6 | 0.127 ×10⁶ /M | 0.85 ×10⁶ /M | 6300 nM | > 25000 nM
CCN(CC)CCCCNc1c2ccccc2[n+](C)c2c1[nH]c1ccccc12.[Cl-] | 29 nM | 22.3 nM | 66 nM | 71 nM | 10000 nM | 358 | 0.4 | 0.15 ×10⁶ /M | 9 ×10⁶ /M |  | 
CCN(CC)c1c2ccccc2[n+](C)c2c1[nH]c1ccccc12.[Cl-] | 1250 nM | 2200 nM | 1770 nM | 1290 nM |  | 2 | 0.7 | 0.19 ×10⁶ /M | 0.47 ×10⁶ /M | 18000 nM | 46300 nM
C[n+]1c2ccccc2c(Nc2ccc(N3CCCCC3)cc2)c2[nH]c3ccccc3c21.[Cl-] | 455 nM | 375 nM | 176 nM | 287 nM |  | 11 | 2.6 | 0.21 ×10⁶ /M | 3.4 ×10⁶ /M | 8200 nM | 
C[n+]1c2ccccc2c(Nc2cccnc2)c2[nH]c3ccccc3c21.[Cl-] | 180 nM | 247 nM | 279 nM | 166 nM |  | 14 | 0.6 | 0.17 ×10⁶ /M | 1 ×10⁶ /M | 9320 nM | 
CCN(CC)CCNc1c2ccccc2[n+](C)c2c1[nH]c1ccccc12.[Cl-] |  | 130 nM | 72 nM | 70 nM |  | 34 | 1.2 | 0.41 ×10⁶ /M | 1.14 ×10⁶ /M | > 50000 nM | 
C[n+]1c2ccccc2c(NC2CCN(Cc3ccccc3)CC2)c2[nH]c3ccccc3c21.[Cl-] | 108 nM | 56 nM | 59 nM | 86 nM |  | 21 | 1.8 | 0.125 ×10⁶ /M | 0.68 ×10⁶ /M | 12800 nM | 
CN(C)CCNc1c2ccccc2[n+](C)c2c1[nH]c1ccccc12.[Cl-] |  | 62 nM | 85 nM | 66 nM |  | 111 | 0.8 | 0.12 ×10⁶ /M | 3.1 ×10⁶ /M | > 50000 nM | 
CN(C)CCCNc1c2ccccc2[n+](C)c2c1[nH]c1ccccc12.[Cl-] | 20 nM | 24 nM | 51 nM | 46 nM |  | 109 | 0.4 | 0.066 ×10⁶ /M | 3 ×10⁶ /M | 34000 nM | > 50000 nM
CCN(CC)Cc1ccc(Nc2c3ccccc3[n+](C)c3c2[nH]c2ccccc23)cc1O.[Cl-] | 52 nM | 56 nM | 15 nM | 24 nM |  | 17 | 3.5 | 0.075 ×10⁶ /M | 0.8 ×10⁶ /M | 15200 nM | 
C[n+]1c2cc(Cl)ccc2c(NC2CCNCC2)c2[nH]c3ccccc3c21.[Cl-] | 45 nM | 65 nM | 52 nM | 70 nM |  | 98 | 0.9 | 0.18 ×10⁶ /M | 4.5 ×10⁶ /M | 5600 nM | 
C[n+]1c2cc(Cl)ccc2c(NC2CCNCC2)c2[nH]c3cc(Cl)ccc3c21.[Cl-] | 48 nM | 31 nM | 35 nM | 30 nM |  | 16 | 1.4 | 0.12 ×10⁶ /M | 1.6 ×10⁶ /M | 4800 nM | 
CCN(CC)CCCNc1c2ccc(Cl)cc2[n+](C)c2c1[nH]c1ccccc12.[Cl-] | 21 nM | 34 nM | 40 nM | 70 nM | 13000 nM | 60 | 0.5 | 0.11 ×10⁶ /M | 17 ×10⁶ /M | 11000 nM | 
CCN(CC)CCCNc1c2ccccc2[n+](C)c2c1[nH]c1ccccc12.[Cl-] |  | 20 nM | 29 nM |  |  | 78 | 1.1 | 0.127 ×10⁶ /M | 9.1 ×10⁶ /M |  | 
CC(C)CN1CCC(Nc2c3ccccc3[n+](C)c3c2[nH]c2ccccc23)CC1.[Cl-] | 70 nM | 70 nM | 76 nM | 86 nM |  | 70 | 0.9 | 0.227 ×10⁶ /M | 0.74 ×10⁶ /M | 10500 nM | 16000 nM
C[n+]1c2ccccc2c(NC2CCN(Cc3ccccc3O)CC2)c2[nH]c3ccccc3c21.[Cl-] | 276 nM | 536 nM | 418 nM | 185 nM |  | 10 | 0.7 | 0.108 ×10⁶ /M | 0.6 ×10⁶ /M | 14800 nM | 43000 nM
C[n+]1c2ccccc2c(Nc2ccccc2)c2[nH]c3ccccc3c21.[Cl-] | 265 nM | 291 nM | 128 nM | 154 nM |  | 2 | 0.2 | 0.155 ×10⁶ /M | 0.51 ×10⁶ /M | 14000 nM | 
C[n+]1c2ccccc2c(NCCCCN)c2[nH]c3ccccc3c21.[Cl-] | 65 nM | 190 nM | 422 nM | 245 nM | > 85000 nM | 1310 | 0.2 | 0.147 ×10⁶ /M | 1.4 ×10⁶ /M |  | 
CN(C)CC(C)(C)CNc1c2ccccc2[n+](C)c2c1[nH]c1ccccc12.[Cl-] |  | 146 nM | 144 nM | 250 nM |  | 18 | 1.3 | 0.069 ×10⁶ /M | 2.6 ×10⁶ /M | 33500 nM | 26000 nM
CC(C)NCCCNc1c2ccccc2[n+](C)c2c1[nH]c1ccccc12.[Cl-] |  | 26.1 nM | 28 nM | 34 nM |  | 125 | 0.8 | 0.2 ×10⁶ /M | 5 ×10⁶ /M | > 25000 nM | 
C[n+]1c2ccccc2c(NCCCN2CCCCC2)c2[nH]c3ccccc3c21.[Cl-] |  | 23 nM | 28 nM | 34 nM | 20000 nM | 56 | 1.3 | 0.161 ×10⁶ /M | 5.3 ×10⁶ /M |  | 
CCN(CC)CCCC(C)Nc1c2ccccc2[n+](C)c2c1[nH]c1ccccc12.[Cl-] (centres undefined) | 122 nM | 145 nM | 274 nM | 161 nM |  | 103 | 0.4 | 0.062 ×10⁶ /M | 4.3 ×10⁶ /M | 11600 nM | 7000 nM
CC(CN(C)C)Nc1c2ccccc2[n+](C)c2c1[nH]c1ccccc12.[Cl-] (centres undefined) | 142 nM | 202 nM | 165 nM | 78 nM |  | 23 | 0.9 | 0.148 ×10⁶ /M | 1.9 ×10⁶ /M | 8300 nM | 14000 nM
